Many of the other results were omitted from the sample, so hits are more common in it than they were.
Dynein transport – blocks dynein driven cargo transport along microtubules; 3617.4 mouse cells, GR-EGFP nuclear translocation imaging; test concentration mostly 20 µM; stimulated with dexamethasone, 1 µM; hits give low values; z-score, hits read low; actives 0.47% (n = 220,000); AID 1381;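 active = plate z-score of nuclear minus cytoplasmic receptor signal below a set negative limit, without overly bright fluorescence or cell loss, cut at about -3.5 in these data, passing the limit was not always enough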;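 also: z-score of nuclear minus cytoplasmic ring GR-EGFP intensity difference per well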
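Medium: Induction medium lacking tetracycline, stripped serum | Probe or stimulus: 1.0 µM final dexamethasone stimulus | Schedule: 48 h induction, then 1 h compound, then 30 min agonist, 37 °C | Signal: Automated 10x imaging of fixed Hoechst-stained cells | Evaluation: Per-cell GR-EGFP intensity, nucleus versus surrounding cytoplasmic ring, well-averaged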
XBP1 UPR activ – adaptive UPR (XBP1) activation; CHO-XBP1 luciferase reporter, IRE1-XBP1 UPR activation, luminescence; percent of tunicamycin response, DMSO as zero; activation, % at 20 µM; actives 0.33% (n = 330,000); AID 463104;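 active = versus positive control, 20 µM dose yields 30% or more activation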;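 also: 100% = tunicamycin at 10 µg/mL and 0% = DMSO only wells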
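assay system = CHO-XBP1 luciferase reporter cells | amount = 1000 cells/well | buffer or medium = F12 plus 10% FBS | compound dosing = single point, 20 µM final compound, 1% DMSO | incubation = 16-18 h cell attachment at 37 °C, then 6 h compound exposure | detection = Steady-Glo luminescence read | controls = tunicamycin 10 µg/mL and vehicle-only wells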
T cruzi inh – T. cruzi replication inhibition | T. cruzi beta-gal in NIH3T3, luminescence, 90 h | inhibition, % (concentration not given with the values) | actives 1.4% (n = 300,000);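 active = mean inhibition across valid replicates above about 55%, limit read from the data; inconclusive = mean below that limit but half or more replicates reach it; inactive = mean below it, under half of replicates reach it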;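 also: signal also drops with host cell toxicity which is not excluded here; 0% = plate median of DMSO wells and 100% = zero luminescence signal; higher percent means less beta-gal luminescence so fewer parasites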
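System – NIH/3T3 host cells with β-galactosidase reporter T. cruzi · Doses – single 50 nL compound addition per well in DMSO · Reagent – 5000 T. cruzi trypomastigotes/well · Medium – Low-serum DMEM with 2% FBS · Timing – ≥90 h infection period, 3 h prior cell attachment · Evaluation – parasite load inhibition, % · Technique – GalScreen luminescence, 60 min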
CHOP inh – blocks CHOP induction under ER stress; CHO-K1 CHOP-promoter luciferase, tunicamycin-induced, 15-18 h; inhibition, % at 10 µM; actives 3.8% (n = 220,000);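 active = compounds that reduced the stress-induced luciferase reporter signal by more than about 70% of percent inhibition, limit read from the data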;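 also: 0% = tunicamycin plus vehicle and 100% = wells without tunicamycin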
UPR CHOP act – activators of apoptotic arm of unfolded protein response (CHOP); activation, % at 10 µM; AID 449763; actives 0.34% (n = 330,000); CHO-CHOP luciferase reporter, UPR activation, luminescence; percent of tunicamycin response over DMSO baseline;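 active = at 10 µM dose, activation of 40% or more, normalized to positive control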;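 also: 100% = tunicamycin at 10 µg/mL and 0% = DMSO alone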
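System: CHO-CHOP luciferase reporter cell line | Buffer or medium: F12 medium containing 10% fetal bovine serum | Doses: One dose, 10 µM in 0.5% DMSO | Times: 6 h compound exposure at 37 °C after overnight seeding | Signal: Luciferase luminescence | Read-out: % activation vs tunicamycin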
L major viab – Leishmania major promastigote growth inhibition | Leishmania major promastigotes, resazurin fluorescence viability | inhibition, % at 10 µM | actives 9% (n = 200,000); in the data active = inhibition above about 50%;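 also: promastigotes grown with compound for 44 hours at 28 °C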
Numbers without * were called inactive; ? = inconclusive; · = not tested or not shown.

SMILES	Dynein transport	XBP1 UPR activ	T cruzi inh	CHOP inh	UPR CHOP act	L major viab
COc1cccc(N(C(=O)c2cnccn2)C(C(=O)NC2CCCCC2)c2ccc(Cl)cc2)c1 (stereo not drawn)	-0.627	-3.4	4.3	16.5	0.4	-0.9
Cc1[nH]c2ccccc2c(=O)c1CN1CCCCC1	0.0823	-0.3	-4.6	19.4	-1.2	-2.0
Cc1nn(Cc2ccc(Cl)cc2Cl)c(C)c1NC(=O)NC12CC3CC(CC(C3)C1)C2	-0.455	-1.1	35.8	2.5	0.8	99.8*
O=C(CSc1nnc(-c2ccccc2)c2ccccc12)NCCN1C(=O)CSC1=O	·	-1.4	·	·	0.8	·
c1ccc(CSc2ccc(-c3ccccn3)nn2)cc1	0.214	0.5	57.8*	57.2	0.4	16.8
Cc1ccc(C(NC(=O)NCCCN2CCOCC2)=C(Cl)Cl)cc1F	-2.02	-1.8	-25.4	17.0	0.7	81.3*
Cc1cc(=O)nc2c3ccccc3n(C(C)C(=O)NCCN3CCOCC3)n12 (stereo not drawn)	·	-3.1	11.3	·	2.5	·
COc1ccc(C(=O)/C=C/c2ccc(O)cc2)c2c1CC(O)C(C)(C)O2 (stereo not drawn)	·	-1.6	·	·	-1.7	·
Oc1c(-c2cc(-c3ccco3)[nH]n2)ccc2ccccc12	0.134	4.5	-3.9	75.0*	6.4	27.8
CCN1/C(=C/C=C/c2oc3ccc(-c4ccccc4)cc3[n+]2CC)Oc2ccc(-c3ccccc3)cc21	-6.99	-7.8	89.8*	107.7*	-10.2	100.4*
Cc1cccc(Cn2c(=O)n(-c3ccc(CC(=O)NCc4ccco4)cc3)c(=O)c3sccc32)c1	0.963	-2.1	-18.5	53.1	-0.7	63.4*
O=C(Nc1ncc(Cc2cccc(C(F)(F)F)c2)s1)c1ccc(-c2cccc([N+](=O)[O-])c2)o1	0.538	-0.6	61.8*	37.8	4.1	91.2*
CCCCCCC(=O)NNC(=O)c1c(O)c2ccccc2n(CC)c1=O	-0.3	-2.3	10.0	93.0*	-1.1	-5.0
O=C(NC1CCCC1)C(c1ccncc1)N(Cc1ccccc1)C(=O)Cc1cccs1 (stereo not drawn)	0.124	-2.7	33.3	-17.6	0.0	-3.2
CC(=O)Nc1ccc2c(CSc3nnc(-c4cccnc4)n3-c3ccc(C)cc3C)cc(=O)oc2c1	-0.551	-0.4	-3.9	19.9	0.6	56.9*
c1ccc(CNc2cncnc2)cc1	·	-1.2	-16.7	·	-0.4	·
Cc1ccsc1C(=O)OCC(=O)NC1CCCC1	·	-0.6	·	·	0.9	·
O=C(c1ccc(Cl)cc1)C(CN1CCCCC1)c1ccccc1 (stereo not drawn)	·	-7.9	32.3	·	203.3*	·
O=S(=O)(c1ccccc1)c1cnn(-c2ccccc2)c1-c1ccc(Cl)cc1	0.395	2.4	27.3	53.5	-2.0	55.0*
CCOc1cccc(C(=O)NC(c2ccccc2)C(C)C)c1 (stereo not drawn)	-0.2	-2.3	-5.1	27.5	1.0	57.0*
CC(CNS(=O)(=O)c1ccccc1)(c1ccccc1)N1CCOCC1 (stereo not drawn)	-0.843	-0.8	3.9	-11.0	0.8	-1.1
CC1=C(CCN2CCN(C3CCCC3)C(CCO)C2)C(C)(C)CCC1 (stereo not drawn)	-0.618	1.1	30.4	-3.9	1.3	82.8*
S=c1[nH]c(-c2ccc(Cl)cc2)cs1	-0.71	-1.0	-18.2	-3.0	1.4	66.7*
O=C(N=Nc1c(O)n(Cc2ccccc2)c2ccccc12)c1ccc(O)cc1	0.696	6.7	17.6	36.4	6.3	90.7*
CCCCn1c(N)c(N(CCOC)C(=O)COC(=O)/C=C/c2ccc(Br)cc2)c(=O)[nH]c1=O	·	-1.9	-1.1	·	3.0	·
CCOc1cc(/C=C2/NC(=O)N(CC(=O)Nc3cccc(C)c3)C2=O)ccc1O	-1.51	0.6	-62.3	43.1	0.5	-6.2
CCOC(=O)c1c(NC(=O)CSc2nc3ccccc3[nH]2)sc2c1CC(C)(C)NC2(C)C	·	2.8	42.2	·	5.0	·
CCN(CC)C(=O)[C@H]1C[C@H](CC(=O)NCCN2CCOCC2)C(=O)N2CCc3c([nH]c4cc(CCC(=O)N(C)C)ccc34)[C@]12C	·	0.5	·	·	1.6	·
